Where a name gives a salt, the structure may show the parent alone.
Columns and labels:
RAW264.7 [1] = test: Antiinflammatory activity in mouse RAW264.7 cells assessed as inhibition of LPS-induced nitric oxide production at 100 uM pre-incubated for 2 hrs before LPS stimulation for 16 hrs by Griess method; assay type: functional
Outline: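 RAW 264.7 cells (1.6 × 10^6 cells/mL) in F-12 Ham medium with 10% FBS, glutamate and penicillin-streptomycin. Compounds were given as DMSO stock diluted 1:100 in medium, final 100 µM, and concentration was checked by UV absorbance. After 2 h at 37 °C, LPS was added to a final 100 ng/mL and cells were incubated 16 h. Aminoguanidine was the positive control; mean ± S.D., n = 3.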

[2] = Antioxidant activity assessed as DPPH radical scavenging activity after 30 mins by spectrophotometry; assay type: physicochemical
RAW264.7 [3] = test: Cytotoxicity against mouse RAW264.7 cells assessed as cell viability at 100 uM pre-incubated for 2 hrs before LPS stimulation for 16 hrs followed by 4 hrs incubation by alamar blue assay; assay type: cell-based; details: raw264.7, 100 µM
Outline: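 Viability was read on the RAW 264.7 cells left after supernatant removal in the LPS/NO assay (100 µM compound, 2 h pre-incubation, LPS 100 ng/mL for 16 h). AlamarBlue was added and plates were incubated 4 h at 37 °C. Absorbance was read at 570 nm (reference 655 nm).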

SMILES	EC50 [2]	inhibition at 100 µM (RAW264.7 [1])	Activity (RAW264.7 [3])
O=C(O)c1cc(O)c(O)c(O)c1	10 µM		
COc1ccc([C@H]2Oc3cc(O)cc(O)c3C(=O)[C@@H]2O)c(OC)c1	> 100 µM	< 10%	
COc1ccc([C@@H]2Oc3cc(O)cc(O)c3C(=O)[C@H]2O)c(OC)c1	> 100 µM	< 10%	
COc1ccc(OC)c([C@H]2Oc3cc(O)cc(O)c3C(=O)[C@@H]2O)c1	> 100 µM	< 10%	
COc1ccc(OC)c([C@@H]2Oc3cc(O)cc(O)c3C(=O)[C@H]2O)c1	> 100 µM	< 10%	
COc1cc(OC)cc([C@H]2Oc3cc(O)cc(O)c3C(=O)[C@@H]2O)c1	> 100 µM	< 10%	
COc1cc(OC)cc([C@@H]2Oc3cc(O)cc(O)c3C(=O)[C@H]2O)c1	> 100 µM	< 10%	
COc1ccc([C@H]2Oc3cc(O)cc(O)c3C(=O)[C@@H]2O)cc1	> 100 µM	< 10%	
COc1ccccc1C1Oc2cc(O)cc(O)c2C(=O)C1O (racemic)	> 100 µM	< 10%	
COc1cccc(OC)c1C1Oc2cc(O)cc(O)c2C(=O)C1O (racemic)	> 100 µM	< 10%	
COc1ccc(C2Oc3cc(O)cc(O)c3C(=O)C2O)cc1OC (racemic)	> 100 µM	< 10%	
O=C1c2c(O)cc(O)cc2O[C@H](c2ccc(O)cc2)[C@H]1O [DIHYDROKAEMPFEROL]	> 100 µM	< 10%	
O=C1c2c(O)cc(O)cc2O[C@H](c2ccc(O)cc2O)[C@H]1O [DIHYDROMORIN]	> 100 µM	< 10%	
N=C(N)NN [PIMAGEDINE HYDROCHLORIDE]		72%	
O=C1c2c(O)cc(O)cc2O[C@H](c2ccccc2)[C@H]1O [PINOBAKSIN]	> 100 µM	< 10%	

Second part, led by results:

EC50 [2]	SMILES	inhibition at 100 µM (RAW264.7 [1])	Activity (RAW264.7 [3])
> 100 µM	O=C1c2c(O)cc(O)cc2O[C@@H](c2ccc(O)cc2)[C@@H]1O	< 10%	
12.6 µM	O=C1c2c(O)cc(O)cc2O[C@@H](c2ccc(O)c(O)c2)[C@@H]1O	< 10%	
> 100 µM	O=C1c2c(O)cc(O)cc2O[C@@H](c2ccccc2)[C@@H]1O	< 10%	
> 100 µM	O=C1c2c(O)cc(O)cc2O[C@H](c2ccccc2O)[C@H]1O	40%	Non-toxic
> 100 µM	O=C1c2c(O)cc(O)cc2O[C@@H](c2ccccc2O)[C@@H]1O	< 15%	Non-toxic
> 100 µM	O=C1c2c(O)cc(O)cc2O[C@H](c2cccc(O)c2)[C@H]1O	35%	Non-toxic
> 100 µM	O=C1c2c(O)cc(O)cc2O[C@@H](c2cccc(O)c2)[C@@H]1O	< 15%	Non-toxic
12.5 µM	O=C1c2c(O)cc(O)cc2O[C@H](c2cccc(O)c2O)[C@H]1O	70%	Non-toxic
13.2 µM	O=C1c2c(O)cc(O)cc2O[C@@H](c2cccc(O)c2O)[C@@H]1O	45%	Non-toxic
> 100 µM	O=C1c2c(O)cc(O)cc2O[C@@H](c2ccc(O)cc2O)[C@@H]1O	< 10%	
24.5 µM	O=C1c2c(O)cc(O)cc2O[C@H](c2cc(O)ccc2O)[C@H]1O	30%	Non-toxic
25.4 µM	O=C1c2c(O)cc(O)cc2O[C@@H](c2cc(O)ccc2O)[C@@H]1O	< 15%	Non-toxic
> 100 µM	O=C1c2c(O)cc(O)cc2O[C@H](c2cc(O)cc(O)c2)[C@H]1O	< 10%	
> 100 µM	O=C1c2c(O)cc(O)cc2O[C@@H](c2cc(O)cc(O)c2)[C@@H]1O	< 10%	
> 100 µM	COc1cccc([C@H]2Oc3cc(O)cc(O)c3C(=O)[C@@H]2O)c1	< 10%	
> 100 µM	COc1cccc([C@@H]2Oc3cc(O)cc(O)c3C(=O)[C@H]2O)c1	< 10%	
> 100 µM	COc1ccc([C@@H]2Oc3cc(O)cc(O)c3C(=O)[C@H]2O)cc1	< 10%	
> 100 µM	COc1cccc([C@H]2Oc3cc(O)cc(O)c3C(=O)[C@@H]2O)c1OC	< 10%	
> 100 µM	COc1cccc([C@@H]2Oc3cc(O)cc(O)c3C(=O)[C@H]2O)c1OC	< 10%	
13.9 µM	O=C1c2c(O)cc(O)cc2O[C@H](c2ccc(O)c(O)c2)[C@H]1O [(+)-TAXIFOLIN]	< 10%	
